Published values collected from several papers.
Compare with care: the assays were run in different laboratories.
HDAC6: Protein deacetylase HDAC6 (HDAC6, Homo sapiens, UniProt Q9UBN7)
PDE4D: 3',5'-cyclic-AMP phosphodiesterase 4D (PDE4D, Homo sapiens, UniProt Q08499)
F2: Prothrombin (F2, Homo sapiens, UniProt P00734)
CDK7 with cyclin H: Cyclin-dependent kinase 7, with cyclin H (CDK7, Homo sapiens, UniProt P50613)
MEP1B: Meprin A subunit beta (MEP1B, Homo sapiens, UniProt Q16820)
KCNK18: Potassium channel subfamily K member 18 (KCNK18, Homo sapiens, UniProt Q7Z418)
GRM7: Metabotropic glutamate receptor 7 (GRM7, Homo sapiens, UniProt Q14831)
Dihydroorotate dehydrogenase, mitochondrial, putative: Dihydroorotate dehydrogenase, mitochondrial, putative (Plasmodium vivax, UniProt A5K1N1)

| Structure (SMILES) | target | observed | mode | method | time | IC50 |
| --- | --- | --- | --- | --- | --- | --- |
| CCCON(Cc1ccc(C(=O)NO)cc1)C(=O)Nc1ccccc1 | HDAC6 | enzyme activity | inhibitor | fluorescence |  | 20 nM |
| Cc1ccc(-c2ccc(O)cc2)c(C(=C2C=CC(=O)C=C2)c2ccc(O)cc2)c1C#Cc1ccc(O)cc1 | PDE4D | enzyme activity | inhibitor |  |  | 175 nM |
| CNCCCOc1cc2nc(N3CCCN(C)CC3)nc(NC3CCN(C)CC3)c2cc1OC | Histone-lysine N-methyltransferase EHMT2 (EHMT2, Homo sapiens, UniProt Q96KQ7) | enzyme activity | inhibitor |  |  | 45 nM |
| CC[C@@H](C(=O)Nc1ccc(C(N)=O)c(F)c1)n1cc(OC)c(-c2cc(Cl)ccc2-n2cc(C(F)(F)F)nn2)cc1=O | F2 | enzyme activity | inhibitor |  |  | 6600 nM |
| COc1c(C(=O)/C=C(\O)c2ccccc2)ccc2occc12 | CDK7 with cyclin H | enzyme activity | inhibitor | ADP detection |  | > 100000 nM |
| CCCC[C@H](NC(=O)C1CN(C)C1)c1ncc(-c2cc3ccccc3nc2OC)[nH]1 | HDAC6 | enzyme activity | inhibitor |  |  | 1100 nM |
| COc1cc(/C=N/n2c(C)nc3ccc(C)cc3c2=O)ccc1OCc1ccccc1 | F2 | enzyme activity | inhibitor |  |  | 26600 nM |
| Cc1nc2ccccc2n1Cc1cc(F)c(C(=O)NO)c(F)c1 | HDAC6 | enzyme activity | inhibitor |  |  | 946 nM |
| COc1ccc(C2=NN(C3CCCCCC3)C(=O)[C@@H]3CC=CC[C@H]23)cc1-c1ccc(C(N)=O)cc1 (relative stereo) | PDE4D | enzyme activity | inhibitor |  |  | 126 nM |
| O=C(CCN(Cc1ccc(Cl)cc1F)Cc1ccc(Cl)c(O)c1F)NO | MEP1B | enzyme activity | inhibitor |  |  | 274 nM |
| COC(=O)C1=C(C)NC(C)=C(C(=O)OCCN(C)Cc2ccccc2)C1c1cccc([N+](=O)[O-])c1 (stereo not drawn) | KCNK18 | ion flux | inhibitor |  |  | 21900 nM |
| CC#Cc1cncc(-c2ccc3c(c2)[C@@]2(N=C(C)C(N)=N2)[C@]2(CC[C@H](OC)CC2)C3)c1 | Cathepsin D (CTSD, Homo sapiens, UniProt P07339) | enzyme activity | inhibitor |  |  | 16100 nM |
| Nc1ccc(-c2ccncc2)cc1NC(=O)N1CCCC1 | HDAC6 | enzyme activity | inhibitor |  |  | > 33300 nM |
| COCCOC(=O)C1=C(C)NC(C)=C(C(=O)OC(C)C)C1c1cccc([N+](=O)[O-])c1 (stereo not drawn) | Potassium channel subfamily K member 9 (KCNK9, Homo sapiens, UniProt Q9NPC2) | ion flux | inhibitor |  |  | > 30000 nM |
| COc1cc(/C=C2\SC(=O)NC2=O)cc(F)c1OCCNc1nc2c(cnn2C2CCCC2)c(=O)[nH]1 | PDE4D | enzyme activity | inhibitor |  |  | 765 nM |
| CC(C)=CCC[C@@H](C)c1ccc(C)c(O)c1 | UDP-glucuronosyltransferase 2B7 (UGT2B7, Homo sapiens, UniProt P16662) | enzyme activity | inhibitor |  | 1 h | 42100 nM |
| O=C(CCN(Cc1ccncc1)Cc1ccc(Cl)c(O)c1F)NO | MEP1B | enzyme activity | inhibitor |  |  | 703 nM |
| CCc1ccc(/C=N/n2c(C)nc3ccc(C)cc3c2=O)s1 | F2 | enzyme activity | inhibitor |  |  | 269000 nM |
| O=C(CCN(Cc1ccc2c(c1)OCO2)Cc1ccc(Cl)c(O)c1F)NO | MEP1B | enzyme activity | inhibitor |  |  | 146 nM |
| CN1CCN(c2ccc(Nc3ncc4cc(C#N)c(=O)n(C5CCCC5)c4n3)cc2)CC1 | Dual specificity protein kinase TTK (TTK, Homo sapiens, UniProt P33981) | enzyme activity | inhibitor |  |  | 66.8 nM |
| O=C(N[C@@H](Cc1c[nH]c2ccccc12)C(=O)O)c1ccc(Cl)cc1 | Free fatty acid receptor 3 (FFAR3, Homo sapiens, UniProt O14843) | calcium signal | antagonist |  |  | > 25100 nM |

| Structure (SMILES) | target | observed | mode | method | time | IC50 |
| --- | --- | --- | --- | --- | --- | --- |
| N#Cc1nc(NCc2cccc(-c3cn(S(=O)(=O)c4ccccc4)c4ccccc34)c2)c2ncn(CCCO)c2n1 | Cathepsin B-like cysteine protease (Trypanosoma brucei, UniProt Q6R7Z5) | enzyme activity | inhibitor |  |  | > 15000 nM |
| CC(C)(C)n1nc(-c2ccc3nc(OC4CC4)ccc3c2)c(C(N)=O)c1N | Mitogen-activated protein kinase 1 (MAPK1, Homo sapiens, UniProt P28482) | cell-free assay |  |  |  | > 10000 nM |
| CN(C)C/C=C/C(=O)Nc1ccc(C(=O)N2CC[C@@H](Nc3ncc(Cl)c(-c4c[nH]c5ccccc45)n3)C2)cc1 | CDK7 with cyclin H | enzyme activity | inhibitor | FRET |  | 6.33 nM |
| NC(=O)c1cccc(-c2cccc(OC(=O)NC3CCCCC3)c2)c1 | Liver carboxylesterase 1 (CES1, Homo sapiens, UniProt P23141) | enzyme activity | inhibitor |  |  | 39 nM |
| COc1cc(/C=N/n2c(C)nc3ccc(Br)cc3c2=O)ccc1O | F2 | enzyme activity | inhibitor |  |  | 42500 nM |
| CC[C@H](C)[C@H](NC(C)=O)C(=O)N[C@@H](CCC(=O)O)C(=O)N[C@H](C(=O)N[C@H](C=O)CC(=O)O)[C@@H](C)O | Caspase-10 (CASP10, Homo sapiens, UniProt Q92851) | enzyme activity | inhibitor |  |  | 12.5 nM |
| COc1cc(/C=N/n2c(C)nc3ccc(Br)cc3c2=O)ccc1OCc1ccc(Cl)cc1 | F2 | enzyme activity | inhibitor |  |  | 44900 nM |
| CC(C)C[C@H](NC(=O)[C@H](CCC(=O)O)NC(=O)[C@@H](NC(=O)[C@H](CO)NC(=O)[C@H](CCCCN)NC(=O)[C@H](CCC(N)=O)NC(=O)[C@H](Cc1ccc(O)cc1)NC(=O)[C@H](CCCNC(=N)N)NC(=O)[C@@H](N)CCCNC(=N)N)[C@@H](C)O)C(=O)O | Antigen peptide transporter 1/Antigen peptide transporter 2 (Homo sapiens, UniProt Q03518+Q03519) | ligand displacement |  |  |  | 100 nM |
| COc1ccc(-c2noc(-c3cc(Cl)c(F)cc3-n3cncn3)n2)cc1OC | GRM7 | calcium signal | antagonist |  |  | > 30000 nM |
| CNC(=O)[C@H](Cc1ccccc1)NC(=O)[C@H](CC(C)C)[C@H](CSc1cccs1)C(=O)NO | Disintegrin and metalloproteinase domain-containing protein 8 (Homo sapiens, UniProt P78325) | enzyme activity | inhibitor | fluorescence |  | 46 nM |
| CCOC(=O)C1=C(C)NC(C)=C(C(=O)OC)C1c1cccc([N+](=O)[O-])c1 (stereo not drawn) | KCNK18 | ion flux | inhibitor |  |  | 19800 nM |
| Cc1nc(Nc2ccc(C(F)(F)F)cc2)c2c(C(F)(F)F)noc2n1 | Dihydroorotate dehydrogenase, mitochondrial, putative | enzyme activity | inhibitor | absorbance |  | 76 nM |
| COc1cc(NCC(=O)Nn2c(C)nc3ccc(Cl)cc3c2=O)cc(OC)c1OC | F2 | enzyme activity | inhibitor |  |  | 63500 nM |
| COc1ccc2c(Oc3ccc4c(C(=O)Nc5ccccc5N)cccc4c3)ccnc2c1 | Potassium/sodium hyperpolarization-activated cyclic nucleotide-gated channel 4 (HCN4, Homo sapiens, UniProt Q9Y3Q4) | ion current | inhibitor |  |  | > 10000 nM |
| O=C(NO)c1ccc(Cn2c(C(F)(F)F)nc3ccccc32)cc1 | HDAC6 | enzyme activity | inhibitor |  |  | 10 nM |
| O=C(O)[C@H]1O[C@@H](O[C@H]2[C@H](O)[C@@H](NS(=O)(=O)O)[C@@H](OCCNS(=O)(=O)O)O[C@@H]2COS(=O)(=O)O)[C@H](O)[C@@H](O)[C@@H]1O[C@H]1O[C@H](COS(=O)(=O)O)[C@@H](O)[C@H](O)[C@H]1NS(=O)(=O)O | Coagulation factor X (F10, Bos taurus, UniProt P00743) | enzyme activity | inhibitor | absorbance |  | > 2000 nM |
| COc1ccc(-c2nnc(-c3cc(OC(F)(F)F)ccc3-n3ccnc3)o2)cc1OC | GRM7 | calcium signal | antagonist |  |  | 600 nM |
| Cc1nc(Nc2ccc(C)c(Cl)c2)c2c(C)noc2n1 | Dihydroorotate dehydrogenase, mitochondrial, putative | enzyme activity | inhibitor | absorbance |  | 260 nM |
| O=c1cc(-c2ccccc2)oc2c1ccc1ccccc12 | CDK7 with cyclin H | enzyme activity | inhibitor | ADP detection |  | > 100000 nM |
| Cc1nc(Nc2ccc(S(F)(F)(F)(F)F)cc2)c2c(C(F)(F)F)noc2n1 | Dihydroorotate dehydrogenase, mitochondrial, putative | enzyme activity | inhibitor | absorbance |  | 66 nM |
| CC/C=C\C/C=C\C/C=C\C/C=C\C/C=C\CCCC(=O)O | DNA-directed DNA polymerase (Enterobacteria phage T4, UniProt P04415) | enzyme activity | inhibitor |  |  | > 100000 nM |
